Measured values taken from ChEMBL document CHEMBL4837217, “Design, synthesis, in vitro and in vivo biological evaluation of pyranone-piperazine analogs as potent antileishmanial agents” (Eur J Med Chem, 2021).
Calls of active or inactive are those of the source. The rule behind the calls is not given here.

Tests used:
Leishmania donovani [1] = assay: Antileishmanial activity against log phase of Leishmania donovani MHOM/IN/80/Dd8 promastigotes assessed as reduction in cell viability at 25 uM incubated for 72 hrs by MTT assay; type: functional
In short: (§1)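 Log-phase luciferase-transfected L. donovani Dd8 promastigotes (M199 + 10% FBS, 24 °C) treated with compounds at 25 and 50 µM in DMSO, with 0.1% DMSO vehicle control. After 72 h, MTT added 4 h. Formazan dissolved in DMSO, read at 570 nm. Percent inhibition reported as mean ± SD of at least three independent experiments in replicate.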

Leishmania donovani [2] = assay: Antileishmanial activity against amastigote stage of Leishmania donovani MHOM/IN/80/Dd8 harboring luciferase gene infected in mouse J774 cells assessed as parasite growth inhibition at 25 uM incubated for 72 hrs by Steady-Glo reagent based luciferase assay; type: functional; conditions: for inhibition at 25 µM: MHOM/IN/80/Dd8, J774
In short: (§2)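 J774 murine macrophages, 4 × 10⁴ cells/well in RPMI with 10% FBS for 24 h, are infected for 24 h at 37 °C, 5% CO₂ with stationary-phase luciferase-transfected L. donovani Dd8 promastigotes at a 1:8 macrophage:parasite ratio. Compounds are dissolved in DMSO. Luminescence is read after Steady-Glo is added in PBS. IC₅₀ is taken from a four-parameter Hill nonlinear regression. Miltefosine is the reference.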

Leishmania donovani [3] = assay: Antileishmanial activity against log phase of Leishmania donovani MHOM/IN/80/Dd8 promastigotes assessed as reduction in cell viability at 50 uM incubated for 72 hrs by MTT assay; type: functional; in short: as §1
Leishmania donovani [4] = assay: Antileishmanial activity against amastigote stage of Leishmania donovani MHOM/IN/80/Dd8 harboring luciferase gene infected in mouse J774 cells assessed as parasite growth inhibition at 50 uM incubated for 72 hrs by Steady-Glo reagent based luciferase assay; type: functional; conditions: for inhibition at 50 µM: MHOM/IN/80/Dd8, J774; in short: as §2
Leishmania donovani [5] = assay: Antileishmanial activity against Leishmania donovani MHOM/IN/80/Dd8 infected in BALB/c mouse assessed as reduction in intracellular amastigote burden in spleen at 50 mg/kg, ip for 5 days and measured at 1 week post-treatment by Giemsa staining based assay relative to control; type: functional; conditions: time 12.0 day
In short: (§3)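 Female BALB/c mice (20–25 g), 5/group, infected iv with 2 × 10^7 stationary-phase L. donovani promastigotes. Infection confirmed at 2 wk, then 50 mg/kg ip daily for 5 consecutive days. Vehicle was 5% DMSO. Sacrificed day 7 post-treatment. Giemsa-stained liver/spleen impression smears counted as amastigotes/1000 nucleated cells, expressed as LDU (amastigotes per nucleated cell × organ weight in mg), compared with untreated infected controls.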

Leishmania donovani [6] = assay: Antileishmanial activity against amastigote stage of Leishmania donovani MHOM/IN/80/Dd8 harboring luciferase gene infected in mouse J774 cells assessed as parasite growth inhibition by Giemsa staining based analysis; type: functional, organism-based; conditions: time 12-72 hrs, TDE = time-dependent effect
In short: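 J774 macrophages are infected for 24 h with stationary-phase luciferase-transfected Dd8 promastigotes at a 1:8 ratio in chamber slides. After compound treatment, cells are fixed and Giemsa-stained, and intracellular amastigotes are counted by microscopy.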

Leishmania donovani [7] = assay: Antileishmanial activity against Leishmania donovani MHOM/IN/80/Dd8 infected in BALB/c mouse assessed as reduction in intracellular amastigote burden in liver at 50 mg/kg, ip for 5 days and measured at 1 week post-treatment by Giemsa staining based assay relative to control; type: functional; conditions: time 12.0 day; in short: as §3
Leishmania donovani [8] = assay: Antileishmanial activity against amastigote stage of Leishmania donovani MHOM/IN/80/Dd8 harboring luciferase gene infected in mouse J774 cells assessed as parasite killing incubated for 72 hrs by Steady-Glo reagent based luciferase assay; type: functional, organism-based; conditions: dose 3.12-50 µM; in short: as §2
Leishmania donovani [9] = assay: Antileishmanial activity against amastigote stage of Leishmania donovani MHOM/IN/80/Dd8 harboring luciferase gene infected in mouse J774 cells assessed as parasite killing at 50 to 100 uM incubated for 72 hrs by Steady-Glo reagent based luciferase assay; type: functional; conditions: dose 50-100 µM; in short: as §2
Leishmania donovani [10] = assay: Antileishmanial activity against log phase of Leishmania donovani MHOM/IN/80/Dd8 promastigotes assessed as reduction in cell viability by MTT assay; type: functional, organism-based; conditions: time 12-72 hrs, TDE = time-dependent effect
Leishmania donovani [11] = assay: Antileishmanial activity against amastigote stage of Leishmania donovani MHOM/IN/80/Dd8 harboring luciferase gene infected in mouse J774 cells assessed as parasite growth inhibition incubated for 72 hrs by Steady-Glo reagent based luciferase assay; type: functional, organism-based; conditions: MHOM/IN/80/Dd8, J774, 72 h; in short: as §2
[12] = Cytotoxicity against mouse J774 cells assessed as reduction in cell viability incubated for 72 hrs by MTT assay; type: cell-based
In short: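 J774 macrophages seeded at 1 × 10^5 cells/well overnight, then exposed to graded concentrations (7.81–500 µM) for 72 h at 37 °C, 5% CO2. MTT (5 mg/mL) added for 2 h, formazan solubilized in DMSO and read at 570 nm. CC50 taken as 50% viability loss relative to untreated cells.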

Leishmania donovani [13] = assay: Antileishmanial activity against Leishmania donovani promastigotes assessed as parasite growth inhibition incubated for 72 hrs by Alamar Blue assay; type: functional, organism-based

SMILES: N#Cc1c(N2CCN(c3ccccc3O)CC2)cc(-c2cccs2)c2c1CCSC2
- inhibition (Leishmania donovani [1]): inactive
- inhibition at 25 µM (Leishmania donovani [2]): 65%
- inhibition (Leishmania donovani [3]): inactive
- inhibition at 50 µM (Leishmania donovani [4]): 72.6%

SMILES: N#Cc1c(N2CCN(c3ccccc3O)CC2)c2c(oc1=O)-c1ccccc1CC2
- inhibition at 25 µM (Leishmania donovani [1]): 35.9%
- inhibition at 25 µM (Leishmania donovani [2]): 37.8%
- inhibition at 50 µM (Leishmania donovani [3]): 81.3%
- inhibition at 50 µM (Leishmania donovani [4]): 64.8%

SMILES: N#Cc1c(N2CCN(c3ccccc3Cl)CC2)cc(-c2ccc(Br)cc2)oc1=O
- inhibition at 25 µM (Leishmania donovani [1]): 57.9%
- inhibition at 25 µM (Leishmania donovani [2]): 60.5%
- inhibition at 50 µM (Leishmania donovani [3]): 66.5%
- inhibition at 50 µM (Leishmania donovani [4]): 68.5%

SMILES: COc1ccccc1N1CCN(c2cc(-c3ccc(Br)cc3)oc(=O)c2C#N)CC1
- inhibition at 25 µM (Leishmania donovani [1]): 56.6%
- inhibition at 25 µM (Leishmania donovani [2]): 43.3%
- inhibition at 50 µM (Leishmania donovani [3]): 61.2%
- inhibition at 50 µM (Leishmania donovani [4]): 58.3%

SMILES: COc1ccc(-c2cc(N3CCN(c4ccccc4Cl)CC3)c(C#N)c(=O)o2)cc1
- inhibition at 25 µM (Leishmania donovani [1]): 60.3%
- inhibition at 25 µM (Leishmania donovani [2]): 51%
- inhibition at 50 µM (Leishmania donovani [3]): 69.2%
- inhibition at 50 µM (Leishmania donovani [4]): 62.5%

SMILES: N#Cc1c(N2CCN(c3ccccc3O)CC2)cc(-c2cccs2)oc1=O
- Activity (Leishmania donovani [5]): Active
- Activity (Leishmania donovani [6]): Tde
- inhibition at 25 µM (Leishmania donovani [1]): 81.3%
- Activity (Leishmania donovani [7]): Active
- Activity (Leishmania donovani [8]): Dose-Dependent Effect
- inhibition at 25 µM (Leishmania donovani [2]): 84.7%
- Activity (Leishmania donovani [9]): >89%
- Activity (Leishmania donovani [10]): Tde
- inhibition at 50 µM (Leishmania donovani [3]): 90.2%
- IC50 (Leishmania donovani [11]): 15.3 µM
- CC50 at 72 h [12]: 311 µM
- inhibition at 50 µM (Leishmania donovani [4]): 89.3%

SMILES: N#Cc1c(N2CCN(c3ccccc3O)CC2)cc(-c2ccccc2)c2c1CSC2
- inhibition at 25 µM (Leishmania donovani [1]): 82.1%
- inhibition (Leishmania donovani [2]): inactive
- inhibition at 50 µM (Leishmania donovani [3]): 87.8%
- inhibition (Leishmania donovani [4]): inactive

SMILES: c1ccc2[nH]c(-c3ccc(N4CCN(c5ccc(-c6nc7ccccc7[nH]6)cc5)CC4)cc3)nc2c1
- IC50 (Leishmania donovani [13]): 0.41 µM

SMILES: N#Cc1c(N2CCN(c3ccccc3O)CC2)cc(-c2ccc(Br)s2)oc1=O
- inhibition at 25 µM (Leishmania donovani [1]): 52.1%
- inhibition at 25 µM (Leishmania donovani [2]): 74.8%
- inhibition at 50 µM (Leishmania donovani [3]): 88.1%
- IC50 (Leishmania donovani [11]): 13 µM
- inhibition at 50 µM (Leishmania donovani [4]): 85.1%

SMILES: N#Cc1c(N2CCN(c3ccccc3O)CC2)cc(-c2cccs2)c2c1CSC2
- inhibition (Leishmania donovani [1]): inactive
- inhibition at 25 µM (Leishmania donovani [2]): 60.1%
- inhibition at 50 µM (Leishmania donovani [3]): 4.8%
- inhibition at 50 µM (Leishmania donovani [4]): 79.3%

SMILES: N#Cc1c(N2CCN(c3ccccc3Cl)CC2)cc(-c2ccc(Cl)cc2)oc1=O
- inhibition at 25 µM (Leishmania donovani [1]): 55.2%
- inhibition at 25 µM (Leishmania donovani [2]): 73.1%
- inhibition at 50 µM (Leishmania donovani [3]): 58.3%
- inhibition at 50 µM (Leishmania donovani [4]): 71%

SMILES: N#Cc1c(N2CCN(c3ccccc3O)CC2)cc(-c2ccc(Br)cc2)oc1=O
- inhibition (Leishmania donovani [1]): inactive
- inhibition at 25 µM (Leishmania donovani [2]): 14.5%
- inhibition (Leishmania donovani [3]): inactive
- inhibition at 50 µM (Leishmania donovani [4]): 35.1%

SMILES: N#Cc1c(N2CCN(c3ccccc3Cl)CC2)cc(-c2ccccc2)oc1=O
- inhibition at 25 µM (Leishmania donovani [1]): 46.9%
- inhibition at 25 µM (Leishmania donovani [2]): 49.2%
- inhibition at 50 µM (Leishmania donovani [3]): 72.9%
- inhibition at 50 µM (Leishmania donovani [4]): 73.7%
